Experimental data: ChEMBL document CHEMBL2311322, “On scaffold hopping: challenges in the discovery of sulfated small molecules as mimetics of glycosaminoglycans” (Bioorg Med Chem Lett, 2013)
Active and inactive are the calls of the source. The rule behind the calls is not given here.

Experiments:
[1] = target: T1, Coagulation factor XII (Homo sapiens) (UniProt P00748); experiment: Inhibition of human coagulation factor 12a using spectrozyme F12a as substrate at 365 uM after 10 mins by spectrophotometric analysis
T1 sequence (whole entry): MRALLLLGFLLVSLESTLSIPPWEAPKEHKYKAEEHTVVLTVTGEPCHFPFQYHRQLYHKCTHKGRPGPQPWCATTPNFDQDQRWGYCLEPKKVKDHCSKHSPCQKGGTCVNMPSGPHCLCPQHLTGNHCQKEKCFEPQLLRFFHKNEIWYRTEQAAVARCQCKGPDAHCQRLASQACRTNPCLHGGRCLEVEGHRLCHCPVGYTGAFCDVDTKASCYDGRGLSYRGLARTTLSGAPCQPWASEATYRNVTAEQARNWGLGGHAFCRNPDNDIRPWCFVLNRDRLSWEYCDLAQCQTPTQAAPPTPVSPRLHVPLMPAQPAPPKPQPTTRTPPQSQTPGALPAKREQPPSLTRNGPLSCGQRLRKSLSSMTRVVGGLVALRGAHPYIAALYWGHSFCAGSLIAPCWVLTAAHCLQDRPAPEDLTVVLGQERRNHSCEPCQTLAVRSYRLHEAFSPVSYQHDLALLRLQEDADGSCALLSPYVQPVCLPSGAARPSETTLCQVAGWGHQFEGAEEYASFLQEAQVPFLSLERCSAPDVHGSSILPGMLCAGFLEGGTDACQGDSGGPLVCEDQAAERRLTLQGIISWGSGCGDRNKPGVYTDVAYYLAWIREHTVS
Procedure, shortened: (§1)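 Chromogenic substrate hydrolysis screen against each coagulation protease (VIIa, IXa, Xa, XIa, XIIa), each with its appropriate substrate. Inhibitor was tested at a single concentration of 365 μM. Fractional residual activity was taken as the ratio of initial hydrolysis rates with and without inhibitor, read spectrophotometrically.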

Prothrombin = Prothrombin (Homo sapiens, UniProt P00734); experiment: Inhibition of human alpha thrombin using spectrozyme TH as substrate
Procedure, shortened: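 Chromogenic assay: initial rate of Spectrozyme TH hydrolysis read spectrophotometrically at pH 7.4 and 25 °C across a range of inhibitor concentrations. Fractional loss of initial rate plotted against log concentration and fitted to a logistic dose–response equation to give IC50.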

Plasma = experiment: Anticoagulant activity in human plasma assessed as inhibition of Cacl2-induced coagulation after 4 mins by fibrometric analysis; type: functional
Procedure, shortened: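 Human plasma clotting times were read on a fibrometer in both prothrombin time (PT) and activated partial thromboplastin time (APTT) formats, across a range of inhibitor concentrations. Trend lines of clotting time versus concentration gave the concentration needed to double clotting time (2×PT, 2×APTT).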

[2] = target: Coagulation factor X (Homo sapiens) (UniProt P00742); experiment: Inhibition of human coagulation factor 10a using spectrozyme F10a as substrate at 365 uM after 10 mins by spectrophotometric analysis; procedure, shortened: as §1
[3] = target: T2, Coagulation factor VII (Homo sapiens) (UniProt P08709); experiment: Inhibition of human coagulation factor 7a using spectrozyme 7a as substrate at 365 uM after 10 mins by spectrophotometric analysis; procedure, shortened: as §1
T2 sequence (whole entry): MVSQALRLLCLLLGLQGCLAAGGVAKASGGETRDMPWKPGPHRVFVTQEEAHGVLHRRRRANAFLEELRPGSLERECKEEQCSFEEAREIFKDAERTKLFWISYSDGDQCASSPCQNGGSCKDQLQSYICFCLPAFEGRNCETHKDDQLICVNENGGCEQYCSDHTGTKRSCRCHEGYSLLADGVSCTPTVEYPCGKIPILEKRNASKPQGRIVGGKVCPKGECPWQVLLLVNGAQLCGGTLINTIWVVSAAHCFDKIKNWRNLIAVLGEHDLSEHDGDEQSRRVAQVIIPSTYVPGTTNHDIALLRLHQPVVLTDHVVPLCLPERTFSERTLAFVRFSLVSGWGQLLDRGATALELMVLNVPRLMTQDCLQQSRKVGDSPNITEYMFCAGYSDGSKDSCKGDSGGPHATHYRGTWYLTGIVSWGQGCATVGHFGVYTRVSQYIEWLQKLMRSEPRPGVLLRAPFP

[4] = target: Coagulation factor XI (Homo sapiens) (UniProt P03951); experiment: Inhibition of human coagulation factor 11a at 365 uM after 10 mins by spectrophotometric analysis; procedure, shortened: as §1
[5] = target: Coagulation factor IX (Homo sapiens) (UniProt P00740); experiment: Inhibition of human coagulation factor 9a using spectrozyme F9a as substrate at 365 uM after 10 mins by spectrophotometric analysis; procedure, shortened: as §1
Human alphaherpesvirus 1 = experiment: Binding affinity to Herpes simplex virus 1 recombinant Lys25-His332-truncated His6-tagged glycoprotein D expressed in Escherichia coli measured after 3 hrs by affinity co-electrophoretic analysis

Coagulation factor IX (Homo sapiens), sequence (P00740 47-191 limits assumed): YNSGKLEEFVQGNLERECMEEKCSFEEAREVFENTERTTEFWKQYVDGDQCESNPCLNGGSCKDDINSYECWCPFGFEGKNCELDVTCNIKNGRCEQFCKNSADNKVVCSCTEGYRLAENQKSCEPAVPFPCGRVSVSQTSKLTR
Coagulation factor IX (Homo sapiens), sequence (P00740 227-461 limits assumed): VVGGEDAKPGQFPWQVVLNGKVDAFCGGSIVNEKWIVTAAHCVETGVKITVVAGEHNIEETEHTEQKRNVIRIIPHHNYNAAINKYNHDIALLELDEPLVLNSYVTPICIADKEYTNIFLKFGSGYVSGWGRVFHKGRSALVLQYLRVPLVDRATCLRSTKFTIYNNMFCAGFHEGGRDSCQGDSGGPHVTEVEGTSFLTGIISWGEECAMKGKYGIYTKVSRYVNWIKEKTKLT
Coagulation factor X (Homo sapiens), sequence (P00742 41-179 limits assumed): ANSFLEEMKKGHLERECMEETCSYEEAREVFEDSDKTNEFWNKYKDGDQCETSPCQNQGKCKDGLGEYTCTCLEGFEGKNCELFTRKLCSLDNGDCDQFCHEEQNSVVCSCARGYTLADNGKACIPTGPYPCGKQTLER
Coagulation factor X (Homo sapiens), sequence (P00742 235-488 limits assumed): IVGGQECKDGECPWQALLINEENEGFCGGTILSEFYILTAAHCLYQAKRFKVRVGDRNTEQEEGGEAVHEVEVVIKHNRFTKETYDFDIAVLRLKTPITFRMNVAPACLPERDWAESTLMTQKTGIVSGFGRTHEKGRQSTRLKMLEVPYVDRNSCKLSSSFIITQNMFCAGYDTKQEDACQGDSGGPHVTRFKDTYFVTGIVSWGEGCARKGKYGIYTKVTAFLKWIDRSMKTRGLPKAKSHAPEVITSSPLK
Coagulation factor XI (Homo sapiens), sequence (P03951 19-387 limits assumed): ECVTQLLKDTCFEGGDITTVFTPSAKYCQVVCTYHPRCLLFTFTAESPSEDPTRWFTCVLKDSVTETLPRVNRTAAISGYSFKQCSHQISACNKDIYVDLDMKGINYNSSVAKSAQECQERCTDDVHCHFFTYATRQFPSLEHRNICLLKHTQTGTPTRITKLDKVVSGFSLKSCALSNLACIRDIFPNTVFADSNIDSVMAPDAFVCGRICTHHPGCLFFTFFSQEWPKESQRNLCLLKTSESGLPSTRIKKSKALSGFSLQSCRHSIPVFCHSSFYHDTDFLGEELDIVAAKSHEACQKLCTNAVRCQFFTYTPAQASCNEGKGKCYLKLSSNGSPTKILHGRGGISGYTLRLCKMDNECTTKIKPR
Coagulation factor XI (Homo sapiens), sequence (P03951 388-625 limits assumed): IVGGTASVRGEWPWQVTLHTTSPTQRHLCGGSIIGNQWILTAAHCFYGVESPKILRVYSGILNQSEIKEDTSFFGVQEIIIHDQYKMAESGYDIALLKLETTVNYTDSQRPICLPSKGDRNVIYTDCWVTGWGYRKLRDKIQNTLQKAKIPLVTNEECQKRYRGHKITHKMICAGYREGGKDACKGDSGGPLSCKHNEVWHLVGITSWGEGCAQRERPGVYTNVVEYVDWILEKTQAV

| SMILES | inhibition [1] | IC50 (Prothrombin) | 2PT (Plasma) | 2aPTT (Plasma) | inhibition [2] | inhibition [3] | inhibition [4] | inhibition [5] | Activity (Human alphaherpesvirus 1) |
| --- | --- | --- | --- | --- | --- | --- | --- | --- | --- |
| N#Cc1c(SCC(=O)c2cccc(OS(=O)(=O)O)c2OS(=O)(=O)O)nc([N+](=O)[O-])c(C#N)c1-c1ccc(OCc2ccccc2)cc1 | > 20% | 65.9 µM | 606 µM | 550 µM | > 20% | > 20% | Active | > 20% |  |
| O=C(O)C1=C[C@H](O)[C@@H](OS(=O)(=O)O)[C@@H](O[C@H]2[C@H](O)[C@@H](NS(=O)(=O)O)[C@@H](O[C@H]3[C@H](O)[C@@H](OS(=O)(=O)O)[C@@H](O[C@H]4[C@H](O)[C@@H](NS(=O)(=O)O)[C@@H](O[C@H]5[C@H](O)[C@@H](OS(=O)(=O)O)[C@@H](O[C@H]6[C@H](OS(=O)(=O)O)[C@@H](NS(=O)(=O)O)[C@@H](O[C@H]7[C@H](O)[C@@H](OS(=O)(=O)O)[C@@H](O[C@H]8[C@H](O)[C@@H](NS(=O)(=O)O)[C@@H](O)O[C@@H]8COS(=O)(=O)O)O[C@H]7C(=O)O)O[C@@H]6COS(=O)(=O)O)O[C@H]5C(=O)O)O[C@@H]4COS(=O)(=O)O)O[C@H]3C(=O)O)O[C@@H]2COS(=O)(=O)O)O1 |  |  |  |  |  |  |  |  | 19 µM |
| O=C(Nc1ccc(OS(=O)(=O)O)cc1)c1cccc(N2C(=O)c3ccc(C(=O)Nc4ccc(OS(=O)(=O)O)cc4)cc3C2=O)c1 | > 20% | 286 µM |  |  | > 20% | > 20% | inactive | > 20% |  |
